Measurements taken from ChEMBL document CHEMBL3352507, “Preparation and antimalarial activity of a novel class of carbohydrate-derived, fused thiochromans” (Eur J Med Chem, 2014).

System: Plasmodium falciparum
Assay: Antimalarial activity against Plasmodium falciparum 3D7 after 48 hrs by parasite lactate dehydrogenase assay
Assay type: functional, organism-based
Conditions: 3D7, 48 h
Summary of the method: (§1)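 Parasite survival read by parasite lactate dehydrogenase (pLDH) assay. Single-concentration prescreen at […]; compounds with 0–15% survival were taken to dose–response. Ten three-fold serial dilutions in triplicate, incubated 48 h in a gassed airtight box, developed with NBT/PES. IC50 from sigmoidal curve of % survival relative to control against log concentration.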

SMILES | IC50 [µM]
O=S1(=O)C[C@@H]2[C@@H](OCc3ccccc3)[C@H](OCc3ccccc3)[C@@H](COCc3ccccc3)O[C@@H]2c2ccccc21 | > 100
Cc1ccc2c(c1)[C@H]1O[C@H](COCc3ccccc3)[C@@H](OCc3ccccc3)[C@H](OCc3ccccc3)[C@H]1CS2(=O)=O | 2.32
COc1ccc2c(c1)[C@H]1O[C@H](COCc3ccccc3)[C@@H](OCc3ccccc3)[C@H](OCc3ccccc3)[C@H]1CS2(=O)=O | 1.8
CC(C)(C)c1ccc2c(c1)[C@H]1O[C@H](COCc3ccccc3)[C@@H](OCc3ccccc3)[C@H](OCc3ccccc3)[C@H]1CS2(=O)=O | 0.39
Cc1cccc2c1S(=O)(=O)C[C@@H]1[C@@H](OCc3ccccc3)[C@H](OCc3ccccc3)[C@@H](COCc3ccccc3)O[C@H]21 | 2.34
O=S1(=O)C[C@@H]2[C@@H](OCc3ccccc3)[C@H](OCc3ccccc3)[C@@H](COCc3ccccc3)O[C@@H]2c2c1ccc1ccccc21 | 2.09
CC(=O)OC[C@H]1O[C@@H]2c3cc(C(C)(C)C)ccc3S(=O)(=O)C[C@@H]2[C@@H](OC(C)=O)[C@@H]1OC(C)=O | > 100
CC(C)(C)c1ccc2c(c1)[C@H]1O[C@H](CO)[C@@H](O)[C@H](O)[C@H]1CS2(=O)=O | > 100
O=S1(=O)C[C@@H]2[C@@H](OCc3ccccc3)[C@H](OCc3ccccc3)[C@@H](COCc3ccccc3)O[C@H]2c2ccccc21 | 4.14
Cc1ccc2c(c1)[C@@H]1O[C@H](COCc3ccccc3)[C@@H](OCc3ccccc3)[C@H](OCc3ccccc3)[C@H]1CS2(=O)=O | 2.34
COc1ccc2c(c1)[C@@H]1O[C@H](COCc3ccccc3)[C@@H](OCc3ccccc3)[C@H](OCc3ccccc3)[C@H]1CS2(=O)=O | 2.5
CC(C)(C)c1ccc2c(c1)[C@@H]1O[C@H](COCc3ccccc3)[C@@H](OCc3ccccc3)[C@H](OCc3ccccc3)[C@H]1CS2(=O)=O | > 100
Cc1cccc2c1S(=O)(=O)C[C@@H]1[C@@H](OCc3ccccc3)[C@H](OCc3ccccc3)[C@@H](COCc3ccccc3)O[C@@H]21 | 3.4
O=S1(=O)C[C@@H]2[C@@H](OCc3ccccc3)[C@H](OCc3ccccc3)[C@@H](COCc3ccccc3)O[C@H]2c2c1ccc1ccccc21 | > 100

System: not listed separately
Assay: Cytotoxicity against human WI38 cells assessed as cell viability at 10 uM after 48 hrs by SRB assay
Assay type: cell-based, WI-38
Conditions: read-out: Activity
Summary of the method: (§2)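 WI-38 fibroblasts (passages 21–50) were seeded at 10 000 cells/well for 24 h, then exposed for 48 h to compound dissolved in DMSO and diluted in medium. Viable cells were fixed with cold 50% trichloroacetic acid and stained with sulforhodamine B. Bound dye was extracted with 10 mM Tris base and read at 540 nm. Viability relative to drug-free cells.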

SMILES | viability at 48 h, 10 µM [%]
O=S1(=O)C[C@@H]2[C@@H](OCc3ccccc3)[C@H](OCc3ccccc3)[C@@H](COCc3ccccc3)O[C@@H]2c2ccccc21 | 92.4
Cc1ccc2c(c1)[C@H]1O[C@H](COCc3ccccc3)[C@@H](OCc3ccccc3)[C@H](OCc3ccccc3)[C@H]1CS2(=O)=O | 91.7
CC(C)(C)c1ccc2c(c1)[C@H]1O[C@H](COCc3ccccc3)[C@@H](OCc3ccccc3)[C@H](OCc3ccccc3)[C@H]1CS2(=O)=O | 91

System: not listed separately
Assay: Cytotoxicity against human WI38 cells assessed as cell viability at 100 uM after 48 hrs by SRB assay
Assay type: cell-based, WI-38
Conditions: read-out: Activity
Summary of the method: as §2

SMILES | viability at 48 h, 100 µM [%]
O=S1(=O)C[C@@H]2[C@@H](OCc3ccccc3)[C@H](OCc3ccccc3)[C@@H](COCc3ccccc3)O[C@@H]2c2ccccc21 | 67.8
Cc1ccc2c(c1)[C@H]1O[C@H](COCc3ccccc3)[C@@H](OCc3ccccc3)[C@H](OCc3ccccc3)[C@H]1CS2(=O)=O | 68.5
CC(C)(C)c1ccc2c(c1)[C@H]1O[C@H](COCc3ccccc3)[C@@H](OCc3ccccc3)[C@H](OCc3ccccc3)[C@H]1CS2(=O)=O | 71.7

System: not listed separately
Assay: Cytotoxicity against human WI38 cells after 48 hrs by SRB assay
Assay type: cell-based
Conditions: WI-38, 48 h
Summary of the method: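 WI-38 human fetal lung fibroblasts (passages 21–50) in EMEM with 10% FBS, 2 mM L-glutamine and gentamicin, at 37 °C and 5% CO2. Seeded at 10 000 cells/well, grown 24 h, then given compound in DMSO diluted in medium to 5 concentrations for 48 h. Cells were fixed with cold 50% TCA and stained with SRB, and dye was read at 540 nm. IC50 by non-linear regression against untreated controls.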

SMILES | IC50 [µM]
O=S1(=O)C[C@@H]2[C@@H](OCc3ccccc3)[C@H](OCc3ccccc3)[C@@H](COCc3ccccc3)O[C@@H]2c2ccccc21 | > 100
Cc1ccc2c(c1)[C@H]1O[C@H](COCc3ccccc3)[C@@H](OCc3ccccc3)[C@H](OCc3ccccc3)[C@H]1CS2(=O)=O | > 100
COc1ccc2c(c1)[C@H]1O[C@H](COCc3ccccc3)[C@@H](OCc3ccccc3)[C@H](OCc3ccccc3)[C@H]1CS2(=O)=O | > 100
CC(C)(C)c1ccc2c(c1)[C@H]1O[C@H](COCc3ccccc3)[C@@H](OCc3ccccc3)[C@H](OCc3ccccc3)[C@H]1CS2(=O)=O | > 100
Cc1cccc2c1S(=O)(=O)C[C@@H]1[C@@H](OCc3ccccc3)[C@H](OCc3ccccc3)[C@@H](COCc3ccccc3)O[C@H]21 | > 100
O=S1(=O)C[C@@H]2[C@@H](OCc3ccccc3)[C@H](OCc3ccccc3)[C@@H](COCc3ccccc3)O[C@@H]2c2c1ccc1ccccc21 | > 100
O=S1(=O)C[C@@H]2[C@@H](OCc3ccccc3)[C@H](OCc3ccccc3)[C@@H](COCc3ccccc3)O[C@H]2c2ccccc21 | > 100
Cc1ccc2c(c1)[C@@H]1O[C@H](COCc3ccccc3)[C@@H](OCc3ccccc3)[C@H](OCc3ccccc3)[C@H]1CS2(=O)=O | > 100
COc1ccc2c(c1)[C@@H]1O[C@H](COCc3ccccc3)[C@@H](OCc3ccccc3)[C@H](OCc3ccccc3)[C@H]1CS2(=O)=O | > 100
CC(C)(C)c1ccc2c(c1)[C@@H]1O[C@H](COCc3ccccc3)[C@@H](OCc3ccccc3)[C@H](OCc3ccccc3)[C@H]1CS2(=O)=O | > 100
Cc1cccc2c1S(=O)(=O)C[C@@H]1[C@@H](OCc3ccccc3)[C@H](OCc3ccccc3)[C@@H](COCc3ccccc3)O[C@@H]21 | > 100

System: not listed separately
Assay: Cytotoxicity against human WI38 cells assessed as cell viability at 0.01 uM after 48 hrs by SRB assay
Assay type: cell-based, WI-38
Conditions: read-out: Activity
Summary of the method: as §2

SMILES | viability at 48 h, 0.01 µM [%]
O=S1(=O)C[C@@H]2[C@@H](OCc3ccccc3)[C@H](OCc3ccccc3)[C@@H](COCc3ccccc3)O[C@@H]2c2ccccc21 | 97.8
Cc1ccc2c(c1)[C@H]1O[C@H](COCc3ccccc3)[C@@H](OCc3ccccc3)[C@H](OCc3ccccc3)[C@H]1CS2(=O)=O | 99.5
CC(C)(C)c1ccc2c(c1)[C@H]1O[C@H](COCc3ccccc3)[C@@H](OCc3ccccc3)[C@H](OCc3ccccc3)[C@H]1CS2(=O)=O | 96.7

System: Plasmodium falciparum
Assay: Antimalarial activity against Plasmodium falciparum FCR3 after 48 hrs by parasite lactate dehydrogenase assay
Assay type: functional, organism-based
Conditions: FCR3, 48 h
Summary of the method: as §1

SMILES | IC50 [µM]
O=S1(=O)C[C@@H]2[C@@H](OCc3ccccc3)[C@H](OCc3ccccc3)[C@@H](COCc3ccccc3)O[C@@H]2c2ccccc21 | 3.95
Cc1ccc2c(c1)[C@H]1O[C@H](COCc3ccccc3)[C@@H](OCc3ccccc3)[C@H](OCc3ccccc3)[C@H]1CS2(=O)=O | 1.93
COc1ccc2c(c1)[C@H]1O[C@H](COCc3ccccc3)[C@@H](OCc3ccccc3)[C@H](OCc3ccccc3)[C@H]1CS2(=O)=O | 1.7
CC(C)(C)c1ccc2c(c1)[C@H]1O[C@H](COCc3ccccc3)[C@@H](OCc3ccccc3)[C@H](OCc3ccccc3)[C@H]1CS2(=O)=O | 0.28
Cc1cccc2c1S(=O)(=O)C[C@@H]1[C@@H](OCc3ccccc3)[C@H](OCc3ccccc3)[C@@H](COCc3ccccc3)O[C@H]21 | 1.62
O=S1(=O)C[C@@H]2[C@@H](OCc3ccccc3)[C@H](OCc3ccccc3)[C@@H](COCc3ccccc3)O[C@@H]2c2c1ccc1ccccc21 | 3.83
CC(=O)OC[C@H]1O[C@@H]2c3cc(C(C)(C)C)ccc3S(=O)(=O)C[C@@H]2[C@@H](OC(C)=O)[C@@H]1OC(C)=O | > 100
CC(C)(C)c1ccc2c(c1)[C@H]1O[C@H](CO)[C@@H](O)[C@H](O)[C@H]1CS2(=O)=O | > 100
O=S1(=O)C[C@@H]2[C@@H](OCc3ccccc3)[C@H](OCc3ccccc3)[C@@H](COCc3ccccc3)O[C@H]2c2ccccc21 | 3.21
Cc1ccc2c(c1)[C@@H]1O[C@H](COCc3ccccc3)[C@@H](OCc3ccccc3)[C@H](OCc3ccccc3)[C@H]1CS2(=O)=O | 1.69
COc1ccc2c(c1)[C@@H]1O[C@H](COCc3ccccc3)[C@@H](OCc3ccccc3)[C@H](OCc3ccccc3)[C@H]1CS2(=O)=O | 1.95
CC(C)(C)c1ccc2c(c1)[C@@H]1O[C@H](COCc3ccccc3)[C@@H](OCc3ccccc3)[C@H](OCc3ccccc3)[C@H]1CS2(=O)=O | 0.7
Cc1cccc2c1S(=O)(=O)C[C@@H]1[C@@H](OCc3ccccc3)[C@H](OCc3ccccc3)[C@@H](COCc3ccccc3)O[C@@H]21 | 2.14
O=S1(=O)C[C@@H]2[C@@H](OCc3ccccc3)[C@H](OCc3ccccc3)[C@@H](COCc3ccccc3)O[C@H]2c2c1ccc1ccccc21 | > 100

System: not listed separately
Assay: Cytotoxicity against human WI38 cells assessed as cell viability at 0.1 uM after 48 hrs by SRB assay
Assay type: cell-based, WI-38
Conditions: read-out: Activity
Summary of the method: as §2

SMILES | viability at 48 h, 0.1 µM [%]
O=S1(=O)C[C@@H]2[C@@H](OCc3ccccc3)[C@H](OCc3ccccc3)[C@@H](COCc3ccccc3)O[C@@H]2c2ccccc21 | 97
Cc1ccc2c(c1)[C@H]1O[C@H](COCc3ccccc3)[C@@H](OCc3ccccc3)[C@H](OCc3ccccc3)[C@H]1CS2(=O)=O | 95.7
CC(C)(C)c1ccc2c(c1)[C@H]1O[C@H](COCc3ccccc3)[C@@H](OCc3ccccc3)[C@H](OCc3ccccc3)[C@H]1CS2(=O)=O | 96.3

System: not listed separately
Assay: Cytotoxicity against human WI38 cells assessed as cell viability at 1 uM after 48 hrs by SRB assay
Assay type: cell-based, WI-38
Conditions: read-out: Activity
Summary of the method: as §2

SMILES | viability at 48 h, 1 µM [%]
O=S1(=O)C[C@@H]2[C@@H](OCc3ccccc3)[C@H](OCc3ccccc3)[C@@H](COCc3ccccc3)O[C@@H]2c2ccccc21 | 97
Cc1ccc2c(c1)[C@H]1O[C@H](COCc3ccccc3)[C@@H](OCc3ccccc3)[C@H](OCc3ccccc3)[C@H]1CS2(=O)=O | 94.6
CC(C)(C)c1ccc2c(c1)[C@H]1O[C@H](COCc3ccccc3)[C@@H](OCc3ccccc3)[C@H](OCc3ccccc3)[C@H]1CS2(=O)=O | 92.7
